# This is a sample that favours compounds with a hit; in the whole collection about 4.1% have one here.
# hERG rescue – compounds protecting human hERG from proarrhythmic drug block; AID 1511; actives 0.51% (n = 310,000); Q12809; activation (rescue from dofetilide block), less the hit threshold, % at 10 µM; CHO-hERG, FluxOR thallium flux, dofetilide IC70 present;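 active = activation above the mean of controls blocked by dofetilide plus 5 SD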;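 also: thallium influx through hERG after potassium depolarization seen as dye fluorescence rise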
# KCNK3 inh – human KCNK3 channel inhibition, primary screen. O14649. CHO-KCNK3 thallium flux, FluxOR fluorescence; active compounds read low. B-score at 10 µM. actives 0.84% (n = 340,000). AID 602410;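 active = B-score under library mean minus 4 SD, starting fluorescence ratio at most library mean plus 5 SD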;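 also: more negative B-score means stronger inhibition of thallium flux through KCNK3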
# Cl transport mod – modulates chloride dependent transport by human KCC2; B-score of Tl+ flux slope (higher = more flux/activation; lower = inhibition) at 10 µM; Q9H2X9; actives 2.2% (n = 190,000); KCC2 cells, thallium flux FluoZin-2 fluorescence; AID 1456;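 active = thallium flux slope and its plate-corrected score both differing from the plate sample mean at a set confidence after two filtering rounds, in either direction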;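 also: slope of fluorescence scaled to starting intensity during 10 to 20 s after thallium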
# Target sequence (Q9H2X9 whole entry, looked up): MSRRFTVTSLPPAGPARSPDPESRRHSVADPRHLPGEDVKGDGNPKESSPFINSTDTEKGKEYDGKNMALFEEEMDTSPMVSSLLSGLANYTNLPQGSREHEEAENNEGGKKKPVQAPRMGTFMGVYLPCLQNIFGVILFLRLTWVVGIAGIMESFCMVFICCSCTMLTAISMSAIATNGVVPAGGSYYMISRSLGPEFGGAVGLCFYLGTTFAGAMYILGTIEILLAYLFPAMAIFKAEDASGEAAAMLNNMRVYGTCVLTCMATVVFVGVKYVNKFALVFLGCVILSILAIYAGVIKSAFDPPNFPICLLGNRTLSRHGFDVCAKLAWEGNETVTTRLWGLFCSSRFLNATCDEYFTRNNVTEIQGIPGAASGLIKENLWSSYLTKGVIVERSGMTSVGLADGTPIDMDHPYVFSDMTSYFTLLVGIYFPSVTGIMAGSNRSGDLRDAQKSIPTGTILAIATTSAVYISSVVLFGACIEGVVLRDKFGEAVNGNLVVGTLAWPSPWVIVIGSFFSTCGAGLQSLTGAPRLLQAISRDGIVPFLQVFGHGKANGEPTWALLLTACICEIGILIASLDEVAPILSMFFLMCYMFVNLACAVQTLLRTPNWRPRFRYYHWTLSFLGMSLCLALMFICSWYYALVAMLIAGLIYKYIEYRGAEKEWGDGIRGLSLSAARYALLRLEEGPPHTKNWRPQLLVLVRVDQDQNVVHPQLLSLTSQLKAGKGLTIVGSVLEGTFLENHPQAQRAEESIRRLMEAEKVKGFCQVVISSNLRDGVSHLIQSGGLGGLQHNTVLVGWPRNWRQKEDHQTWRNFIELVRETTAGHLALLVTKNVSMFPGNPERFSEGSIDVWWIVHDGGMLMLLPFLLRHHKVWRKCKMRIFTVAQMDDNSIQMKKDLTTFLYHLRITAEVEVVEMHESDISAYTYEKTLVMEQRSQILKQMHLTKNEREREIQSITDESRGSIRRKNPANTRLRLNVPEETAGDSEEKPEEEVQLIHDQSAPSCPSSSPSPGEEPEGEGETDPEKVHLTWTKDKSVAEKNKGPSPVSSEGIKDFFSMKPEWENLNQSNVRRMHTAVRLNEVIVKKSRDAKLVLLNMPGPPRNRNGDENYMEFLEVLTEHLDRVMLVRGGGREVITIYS
# KCNQ1 pot – potentiators or activators of human KCNQ1 potassium channel; P51787; CHO-K1 KCNQ1, thallium flux FluxOR fluorescence; active compounds read high; B-score at 10 µM; actives 0.35% (n = 310,000);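 active = fluorescence ratio B-score, a plate-corrected score, at least three library SD, with initial intensity B-score within 5 SD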
#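 Schedule – 37 °C overnight plating, 90-min dark dye load, 20-min compound pretreatment · System – stable KCNQ1 CHO-K1 line · Probe or stimulus – thallium- and potassium-containing depolarizing buffer · Measured by – kinetic FluxOR fluorescence, 10 s baseline plus 110 s post-stimulus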
# KCNQ1 inh – human KCNQ1 channel inhibition. P51787. CHO-K1 KCNQ1, FluxOR thallium flux fluorescence; active compounds read high. B-score at 10 µM. actives 1.3% (n = 310,000);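 active = compounds whose thallium flux B-score, printed positive for inhibition, exceeds three library SD while starting fluorescence stays within three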;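 also: channel opened by potassium depolarization with thallium stimulus after 20 min compound exposure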
# KCNK9 inh – inhibitors of human KCNK9 two-pore domain potassium channel; Q9NPC2; HEK293 KCNK9, FluxOR thallium flux fluorescence; active compounds read low; B-score at 10 µM; actives 1.2% (n = 310,000);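 active = ratio B-score over 3 SD below the library mean, with starting fluorescence within 5 SD of its mean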;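 also: negative B-score means less thallium flux so channel inhibition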
# KCC2 sec1 – confirmation of human KCC2 transport modulators; shares compounds with Cl transport mod; HEK293-KCC2, thallium flux, FluoZin2 fluorescence; active compounds read high; normalised thallium flux (F/F0 slope) at 10 µM; actives 15% (n = 3,700); AID 1713;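 active = thallium flux slope above the same plate's solvent-only control mean plus 3 SD; inconclusive = the two replicate wells disagree; inactive = no significant difference from solvent-only control wells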
# KCC2 bumet counter – thallium flux persisting under bumetanide in KCC2 cells, counter-screen secondary assay | shares compounds with Cl transport mod | HEK293-KCC2 + bumetanide/ouabain, thallium flux FluoZin2; active compounds read high | normalized thallium flux at 10 µM | actives 49% (n = 3,700) | AID 1714;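 active = thallium entry rate above the same plate's blocked-transporter control wells by more than 3 SD; inconclusive = the two repeat wells disagree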;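 also: raw slope of fluorescence over initial fluorescence between 10 and 20 s after thallium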
# KCC2 secondary2 – KCC2 (human) modulation, second secondary assay; shares compounds with Cl transport mod; HEK293-KCC2, thallium flux FluoZin2 fluorescence; actives lie on both sides; F/F0 rise rate, 10–20 s post-thallium; normalized thallium flux at 10 µM; actives 23% (n = 3,700);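 active = thallium flux slope more than 3 SD above or below the plate's solvent-only control mean, mostly below; inconclusive = the two repeat wells disagreed; inactive = no significant shift from solvent-only controls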;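 also: raw slope with 0.1% DMSO as baseline and bumetanide as block control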
# HEK293 Tl flux – counter-screen for KCC2 modulators: effect in parental HEK293 cells | thallium flux FluoZin2, ouabain; baseline-ratio fluorescence slope, 10–20 s after thallium | shares compounds with Cl transport mod | thallium flux rate (normalised fluorescence) at 10 µM | AID 1716 | actives 46% (n = 3,700);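 active = thallium flux rate significantly above the same plate's solvent-only control wells, beyond their mean plus 3 SD; inconclusive = the two replicate wells gave conflicting results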
# KCC2 ouabain – modulates human KCC2 on retest with ouabain; shares compounds with Cl transport mod; HEK293-KCC2, thallium flux FluoZin2 fluorescence; bidirectional: low = inhibitor, high = activator; raw Tl+ flux slope (below DMSO = inhibition, above = activation) at 10 µM; actives 48% (n = 3,700); AID 1717;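 active = thallium flux slope beyond 3 SD from same-plate DMSO control mean in most replicates, usually higher, sometimes lower; inconclusive = repeat tests gave conflicting results; inactive = no significant difference from controls in most replicates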;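 also: slope of initial-normalized fluorescence between seconds 10 and 20 after thallium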
# HEK293 Tl flux2 – counter-screen for KCC2 modulators: effect in parental HEK293 cells; shares compounds with Cl transport mod; thallium flux FluoZin-2 fluorescence slope; thallium flux slope at 10 µM; actives 33% (n = 3,700); AID 1718;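 active = thallium flux slope above the same plate's solvent-control mean plus 3 SD in both duplicate wells; inconclusive = duplicate wells that disagreed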;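 also: run without ouabain in cells lacking the KCC2 cotransporter; slope of fluorescence scaled to its starting value between 10 and 20 s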
# Numbers without * were called inactive; i = inactive; u = inconclusive; x = no result given.
SMILES,hERG rescue,KCNK3 inh,Cl transport mod,KCNQ1 pot,KCNQ1 inh,KCNK9 inh,KCC2 sec1,KCC2 bumet counter,KCC2 secondary2,HEK293 Tl flux,KCC2 ouabain,HEK293 Tl flux2
O=C(O)c1ccccc1NC(=S)NC(=O)c1sc2ccccc2c1Cl,-3.7,i,-3.34,i,i,i,x,x,x,x,x,x
CCOc1cc(S(=O)(=O)NCc2ccccc2)ccc1F,-9.3,i,x,i,i,i,u,0.00526,0.0241*,0.00746,u,0.011
CC1=C(C(N)=O)C(c2ccccc2F)n2nc(CCCO)nc2N1 (stereo not drawn),-2.1,i,x,i,i,i,x,x,x,x,x,x
O=C(c1ccc2ccccc2c1)N1CCN(c2ccc(O)cc2)CC1,-18.3,i,-3.7*,i,i,i,0.0104,0.00623,0.0328,0.00817,0.019,0.0122
CC1OC(O[C@H]2CC[C@]3(C)C4C=C[C@]56OC[C@@]7(CC[C@@H](C)[C@H](C)C75)[C@H](O)C[C@@]6(C)[C@]4(C)CC[C@H]3C2(C)C)C(OC2OC(CO)C(O)C(O)C2OC2OCC(O)C(O)C2O)C(O)C1O (stereo partly drawn),-44.9,x,39.5*,i,i,i,0.0129*,0.0464*,0.0324,0.00853,u,0.0105
COc1ccc(S(=O)(=O)Nc2ccc(Cl)cn2)cc1,-4.9,i,x,i,i,i,x,x,x,x,x,x
Cc1sc2c(c1C)c(=O)nc1n2Cc2ccccc2-1,-6.0,x,x,i,i,i,0.00874,0.00619,0.0299,0.00799,0.0188,0.0107
COC(=O)c1ccc(C(C(=O)NCc2ccccc2)N(Cc2cccs2)C(=O)c2cnccn2)cc1 (stereo not drawn),-21.2,i,x,i,i,i,0.00931,0.0059,0.0328,0.00846,0.0202,0.0113
O=C(COc1ccc(Cl)cc1Cl)NNC(=S)NC(=O)c1ccco1,-18.5,i,69.8*,i,i,i,0.0302*,0.118*,0.0357,u,0.076*,0.03*
Fc1ccccc1-n1c(-c2ccc3ccccc3n2)n[nH]c1=S,0.0,i,4.53*,i,i,i,0.0112,0.0223*,u,u,u,0.0119
C[C@@H](C(=O)O)[C@H]1C[C@]1(C)[C@H](NC(=O)OCc1ccccc1)c1ccccc1,-6.8,i,0.147,i,i,i,x,x,x,x,x,x
O=C(CSc1nnc(-c2ccccn2)n1Cc1ccco1)c1ccc(Cl)cc1,-15.0,i,x,i,i,i,0.00695,u,0.0282,0.00602*,0.0163,0.0103
O=C(CN(CCc1ccccc1)C(=O)Cn1nnc(-c2cccs2)n1)NCc1ccco1,3.1,i,-4.08*,i,i,i,0.00526,0.00504,0.0238*,0.00694,u,0.00978
CCOC(=O)C1C(=O)NC(N2CCN(c3ccccc3)CC2)=NC1c1ccccc1 (stereo not drawn),-9.6,i,0.997,i,i,i,x,x,x,x,x,x
CCCOc1ccc(C(=O)NNC(=S)NC(=O)c2ccco2)cc1,18.0*,i,97.1*,12*,i,i,0.00702,0.00477,0.0839*,0.0863*,u,0.0842*
Cc1ccccc1-c1nc(CS(=O)(=O)CC(=O)NCc2ccc3c(c2)OCO3)c(C)o1,-11.9,i,0.113,i,i,i,x,x,x,x,x,x
COCCN(C(=O)CNC(=O)c1cccs1)C(C(=O)NC1CCCCC1)c1ccco1 (stereo not drawn),x,i,x,x,x,x,0.00698,0.0041,0.034,0.00695,0.019,0.0113
COc1ccc(OCC(=O)Nc2ccc(N3CCOCC3)c(Cl)c2)cc1,-3.7,i,0.476,i,i,i,x,x,x,x,x,x
S=C(NCc1ccco1)Nc1ccc(Br)cc1Cl,-12.4,i,4.01*,i,i,i,0.0174,0.0105*,0.0306,0.00926*,0.0178,u
COC(=O)c1ccc(CSc2ncnc3sc(C)c(C)c23)o1,8.8*,i,50.7*,8*,i,i,0.0113*,0.1*,0.0698*,0.0645*,0.0843*,0.0498*
O=C1NC(=S)N(C(=O)c2ccc(F)cc2)/C1=C/c1ccccc1,-0.6,i,26.4*,i,i,i,0.0215*,0.0819*,u,0.0779*,0.0563*,0.0318*
CN(C)CCCNC(=O)c1ccccn1,-4.5,i,-0.151,i,i,i,x,x,x,x,x,x
CS(=O)(=O)N(CC(=O)N1CCCCCC1)c1ccc(Cl)cc1,-3.2,i,x,i,i,i,x,x,x,x,x,x
O=C(O)C1CC(c2ccccc2)=Nc2ccccc2S1 (stereo not drawn),-8.0,i,0.454,i,i,i,x,x,x,x,x,x
COCC(C)NC(=O)CSc1nc2ccccc2c(=O)n1CCc1ccc(S(N)(=O)=O)cc1 (stereo not drawn),-19.7,i,x,i,i,i,x,x,x,x,x,x
SMILES,hERG rescue,KCNK3 inh,Cl transport mod,KCNQ1 pot,KCNQ1 inh,KCNK9 inh,KCC2 sec1,KCC2 bumet counter,KCC2 secondary2,HEK293 Tl flux,KCC2 ouabain,HEK293 Tl flux2
O=C1C2CCCCC2C(=O)N1c1ccc(NC2CCN(Cc3ccccc3)CC2)c([N+](=O)[O-])c1 (stereo not drawn),-12.3,i,-8.54*,i,i,i,0.0106,0.00773*,0.0255*,0.0078,0.014*,0.0111
COc1cccc(C(=O)Nc2ccc(N3CCN(C(=O)c4cccs4)CC3)cc2)c1,-5.7,i,x,i,i,i,x,x,x,x,x,x
CC1CCC/C(=N\NC(=S)Nc2ccccc2)C1 (stereo not drawn),-4.2,i,14.8*,i,i,i,0.0144*,0.0494*,0.0325,0.0177*,0.0353*,0.0118*
CCOC(=O)Cc1csc(NC(=O)c2c(-c3c(F)cccc3Cl)noc2C)n1,-11.7,i,-2.36,i,i,i,x,x,x,x,x,x
CC(=O)Nc1ccc(S(=O)(=O)N2CCN(C(C)CCc3ccccc3)CC2)cc1 (stereo not drawn),-13.5,i,x,i,i,i,0.0163,0.00489,0.0213*,0.00765,0.0138,0.0102
COc1ccc(-c2noc(CSc3ccccc3)n2)cc1OC,-15.4,i,x,i,i,i,x,x,x,x,x,x
Cc1ccccc1N(CC(=O)NCCSc1ccccn1)S(=O)(=O)c1ccccc1,-12.5,i,-2.86*,i,i,i,0.008,0.00597,0.0306,0.00705,0.0192,0.0098
Cc1ccc(/C=N\Nc2nc3ccc(Cl)cc3[nH]2)o1,-1.7,i,4.76*,i,i,i,0.00712,0.0043,0.0308,u,0.0189,0.0115

# Source: PubChem (several laboratories)
